# Laboratory results published in ChEMBL document CHEMBL1129424, “Heterocyclic amides: inhibitors of acyl-CoA:cholesterol O-acyl transferase with hypocholesterolemic activity in several species and antiatherosclerotic activity in the rabbit” (J Med Chem, 1996).
# Test system: Oryctolagus cuniculus
# Experiment: Percent change in lesion coverage relative to control in the thoracic aorta at dose 25 mg/Kg in rabbits
# Type: functional
# Procedure, shortened: (§1)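 Injured cholesterol-fed rabbits: diet of 0.5% cholesterol, 3% peanut oil, 3% coconut oil for 9 weeks (1 week before, 8 weeks after surgery), producing thoracic aortic and iliac-femoral lesions. Doses 1, 5 or 25 mg/kg. Thoracic aortic lesion coverage, plasma total cholesterol and triglycerides given as percent change versus control; Student's t-test, p < 0.05.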
row,Compound,Activity
1,CCCCCCCCCCC(C)(C)C(=O)Nc1c(OC)cc(OC)cc1OC [CL-976],-41%
2,CCCCCCCCCCCCc1cc(C(C(=O)Nc2c(OC)cc(OC)cc2OC)c2ccccc2)on1 (configuration not stated),-32%
3,CCCCCCCCCCCCc1cc(C(C(=O)Nc2c(OC)cc(OC)cc2OC)c2ccccc2)no1 (configuration not stated),-36%

# Test system: Oryctolagus cuniculus
# Experiment: Percent change in plasma triglyceride levels at dose 5 mg/Kg in rabbits
# Type: functional
# Procedure, shortened: as §1
row,Compound,DeltaTG
1,CCCCCCCCCCCCc1cc(C(C(=O)Nc2c(OC)cc(OC)cc2OC)c2ccccc2)on1 (configuration not stated),111%
2,CCCCCCCCCCCCc1cc(C(C(=O)Nc2c(OC)cc(OC)cc2OC)c2ccccc2)no1 (configuration not stated),66%

# Target: T1, Sterol O-acyltransferase 1 (Rattus norvegicus) (UniProt O70536)
# T1 sequence (whole entry): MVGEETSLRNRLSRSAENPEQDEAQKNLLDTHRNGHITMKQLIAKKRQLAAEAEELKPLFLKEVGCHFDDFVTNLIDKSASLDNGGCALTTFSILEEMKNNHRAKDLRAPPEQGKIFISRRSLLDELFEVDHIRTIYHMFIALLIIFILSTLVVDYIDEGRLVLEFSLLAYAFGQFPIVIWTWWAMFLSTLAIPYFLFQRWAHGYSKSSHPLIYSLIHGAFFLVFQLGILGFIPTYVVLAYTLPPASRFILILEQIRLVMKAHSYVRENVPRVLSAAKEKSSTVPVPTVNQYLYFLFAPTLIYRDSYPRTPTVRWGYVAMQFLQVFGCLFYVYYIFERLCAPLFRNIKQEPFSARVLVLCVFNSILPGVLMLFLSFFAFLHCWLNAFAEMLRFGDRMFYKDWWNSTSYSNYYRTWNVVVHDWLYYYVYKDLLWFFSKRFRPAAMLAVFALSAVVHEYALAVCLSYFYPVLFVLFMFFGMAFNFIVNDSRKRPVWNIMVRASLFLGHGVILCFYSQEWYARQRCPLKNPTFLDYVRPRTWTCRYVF
# Experiment: Compound at 1 mg/Kg was tested for the inhibition of rat liver microsomal Acyl coenzyme A:cholesterol acyltransferase 1 in plasma drawn from chow fed rabbits
# Type: cell-free
row,Compound,inhibition
1,CCCCCCCCCCCCc1cc(C(C(=O)Nc2c(OC)cc(OC)cc2OC)c2ccccc2)on1 (configuration not stated),0%
2,CCCCCCCCCCCCc1cc(C(C(=O)Nc2c(OC)cc(OC)cc2OC)c2ccccc2)no1 (configuration not stated),0%

# Test system: Oryctolagus cuniculus
# Experiment: Percent change in plasma total cholesterol at dose 5 mg/Kg in rabbits
# Type: functional
# Procedure, shortened: as §1
row,Compound,DeltaTC
1,CCCCCCCCCCCCc1cc(C(C(=O)Nc2c(OC)cc(OC)cc2OC)c2ccccc2)on1 (configuration not stated),-32%
2,CCCCCCCCCCCCc1cc(C(C(=O)Nc2c(OC)cc(OC)cc2OC)c2ccccc2)no1 (configuration not stated),-27%

# Test system: Oryctolagus cuniculus
# Experiment: Percent change in plasma total cholesterol at dose 1 mg/Kg in rabbits
# Type: functional
# Procedure, shortened: as §1
row,Compound,DeltaTC
1,CCCCCCCCCCCCc1cc(C(C(=O)Nc2c(OC)cc(OC)cc2OC)c2ccccc2)on1 (configuration not stated),-26%
2,CCCCCCCCCCCCc1cc(C(C(=O)Nc2c(OC)cc(OC)cc2OC)c2ccccc2)no1 (configuration not stated),-17%

# Test system: Rattus norvegicus
# Experiment: Percent change in total cholesterol in the acute cholesterol-fed rat model (APCC) of hypercholesterolemia at 3 mg/Kg
# Type: functional
# Procedure, shortened: (§2)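 Acute rat model: compound given by gavage at 30 or 3 mg/kg in 1.5% carboxymethylcellulose/0.2% Tween-20 in water (3-4 pm). Rats then fed overnight a diet with 5.5% peanut oil, 1.5% cholesterol, 0.5% cholic acid. Result is percent decrease in plasma total cholesterol versus controls.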
row,Compound,DeltaTC
1,CCCCCCCCCCCCc1nnc(C(C(=O)Nc2c(C(C)C)cccc2C(C)C)c2ccccc2)o1 (configuration not stated),-23%
2,CCCCCCCCCCCCc1cc(C(C(=O)Nc2c(OC)cc(OC)cc2OC)c2ccccc2)on1 (configuration not stated),-68%
3,CCCCCCCCCCCCc1cc(C(C(=O)Nc2c(OC)cc(OC)cc2OC)c2ccccc2)no1 (configuration not stated),-50%

# Test system: Oryctolagus cuniculus
# Experiment: Percent change in TC relative to untreated controls at 5 mg/Kg in cholesterol fed rabbits (CFR)
row,Compound,DeltaTC
1,CCCCCCCCCCCCc1cc(C(C(=O)Nc2c(OC)cc(OC)cc2OC)c2ccccc2)on1 (configuration not stated),-64%
2,CCCCCCCCCCCCc1cc(C(C(=O)Nc2c(OC)cc(OC)cc2OC)c2ccccc2)no1 (configuration not stated),-66%

# Test system: Oryctolagus cuniculus
# Experiment: Percent change in plasma triglyceride levels at dose 25 mg/Kg in rabbits
# Type: functional
# Procedure, shortened: as §1
row,Compound,DeltaTC
1,CCCCCCCCCCC(C)(C)C(=O)Nc1c(OC)cc(OC)cc1OC [CL-976],-7%
2,CCCCCCCCCCCCc1cc(C(C(=O)Nc2c(OC)cc(OC)cc2OC)c2ccccc2)on1 (configuration not stated),168%
3,CCCCCCCCCCCCc1cc(C(C(=O)Nc2c(OC)cc(OC)cc2OC)c2ccccc2)no1 (configuration not stated),157%

# Test system: Oryctolagus cuniculus
# Experiment: Percent change in lesion coverage relative to control in the thoracic aorta at dose 5 mg/Kg in rabbits
# Type: functional
# Procedure, shortened: as §1
row,Compound,Activity
1,CCCCCCCCCCCCc1cc(C(C(=O)Nc2c(OC)cc(OC)cc2OC)c2ccccc2)on1 (configuration not stated),-46%
2,CCCCCCCCCCCCc1cc(C(C(=O)Nc2c(OC)cc(OC)cc2OC)c2ccccc2)no1 (configuration not stated),-29%

# Organism: Rattus norvegicus
# Experiment: Compound was tested for the percent change in total cholesterol (TC) by chronic rat model
# Type: functional
row,Compound,CPCC
1,CCCCCCCCCCCCc1cc(C(C(=O)Nc2c(OC)cc(OC)cc2OC)c2ccccc2)on1 (configuration not stated),-65
2,CCCCCCCCCCCCc1cc(C(C(=O)Nc2c(OC)cc(OC)cc2OC)c2ccccc2)no1 (configuration not stated),-61

# Test system: not listed separately
# Experiment: Acyl coenzyme A:cholesterol acyltransferase inhibition in cell culture measured in murine IC-21 macrophages.
# Procedure, shortened: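 Murine IC-21 macrophages preincubated 16 h in serum-free DMEM with albumin (20 μM) and phosphatidylserine/cholesterol vesicles; then compound in DMSO for 1 h, then 14C-sodium oleate added for 4 more h. Lipids extracted in hexane/2-propanol with [14C]cholesterol internal standard; neutral lipids separated by TLC, phosphorimaged; protein by Lowry. IC50 is the concentration giving 50% inhibition.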
row,Compound,IC50
1,CCCCCCCCCCCCc1cc(C(C(=O)Nc2c(OC)cc(OC)cc2OC)c2ccccc2)on1 (configuration not stated),0.17 µM
2,CCCCCCCCCCCCc1cc(C(C(=O)Nc2c(OC)cc(OC)cc2OC)c2ccccc2)no1 (configuration not stated),0.31 µM

# Target: T1, Sterol O-acyltransferase 1 (Rattus norvegicus)
# Experiment: Inhibition of rat liver microsomal Acyl coenzyme A:cholesterol acyltransferase 1 from rabbit plasma after an oral dose of 25 mg/kg
# Type: cell-free
# Procedure, shortened: (§3)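 Male New Zealand white rabbits conditioned to meal feeding for 1 week, then given a meal containing drug at 25 mg/kg in 3% peanut oil/3% coconut oil vehicle. Plasma was sampled at 0, 1, 2 and 4 h and extracted into hexane, then redissolved in chloroform/methanol (2:1). It was assayed for liver microsomal ACAT inhibition against standards of compound spiked into rabbit plasma in DMSO.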
row,Compound,inhibition
1,CCCCCCCCCCCCc1cc(C(C(=O)Nc2c(OC)cc(OC)cc2OC)c2ccccc2)on1 (configuration not stated),94%
2,CCCCCCCCCCCCc1cc(C(C(=O)Nc2c(OC)cc(OC)cc2OC)c2ccccc2)no1 (configuration not stated),92%

# Test system: Oryctolagus cuniculus
# Experiment: Percent change in TC relative to untreated controls at 25 mg/Kg in cholesterol fed rabbits (CFR)
row,Compound,DeltaTC
1,CCCCCCCCCCCCc1cc(C(C(=O)Nc2c(OC)cc(OC)cc2OC)c2ccccc2)on1 (configuration not stated),-76%

# Test system: Canis familiaris
# Experiment: CDOG represents the C-fed female Beagle dog model, data expressed as percent change in TC relative to untreated controls at compound concentration of 10 mg/Kg
# Type: functional, Canis lupus familiaris
# Procedure, shortened: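 Cholesterol-fed female Beagle dogs given bulk drug in capsules daily before meals for 1 week at 10 mg/kg. Plasma total cholesterol compared before and after treatment.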
row,Compound,CDOG
1,CCCCCCCCCCCCc1cc(C(C(=O)Nc2c(OC)cc(OC)cc2OC)c2ccccc2)on1 (configuration not stated),-44
2,CCCCCCCCCCCCc1cc(C(C(=O)Nc2c(OC)cc(OC)cc2OC)c2ccccc2)no1 (configuration not stated),-44

# Test system: Rattus norvegicus
# Experiment: Percent change in total cholesterol in the acute cholesterol-fed rat model (APCC) of hypercholesterolemia at 30 mg/Kg
# Type: functional
# Procedure, shortened: as §2
row,Compound,DeltaTC
1,CCCCCCCCCCCCc1nnc(C(C(=O)Nc2c(C(C)C)cccc2C(C)C)c2ccccc2)o1 (configuration not stated),-64%
2,CCCCCCCCCCCCc1cc(C(C(=O)Nc2c(OC)cc(OC)cc2OC)c2ccccc2)on1 (configuration not stated),-68%
3,CCCCCCCCCCCCc1cc(C(C(=O)Nc2c(OC)cc(OC)cc2OC)c2ccccc2)no1 (configuration not stated),-72%

# Target: T2, Sterol O-acyltransferase 1 (Rattus norvegicus, UniProt O70536)
# T2 sequence (O70536 whole entry): T1 sequence (whole entry)
# Experiment: Inhibition of Acyl coenzyme A:cholesterol acyltransferase 1 from rat liver microsomes
# Procedure, shortened: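 Microsomes isolated from livers of cholesterol-fed rats were incubated with compound and [1-14C]oleoyl-CoA to measure ACAT inhibition; IC50 reported in μM.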
row,Compound,IC50
1,CCCCCCCCCCCCc1nnc(C(C(=O)Nc2c(C(C)C)cccc2C(C)C)c2ccccc2)o1 (configuration not stated),0.014 µM
2,CCCCCCCCCCCCc1cc(C(C(=O)Nc2c(OC)cc(OC)cc2OC)c2ccccc2)on1 (configuration not stated),0.015 µM
3,CCCCCCCCCCCCc1cc(C(C(=O)Nc2c(OC)cc(OC)cc2OC)c2ccccc2)no1 (configuration not stated),0.022 µM

# Target: T1, Sterol O-acyltransferase 1 (Rattus norvegicus)
# Experiment: Compound at 25 mg/Kg was tested for the inhibition of rat liver microsomal Acyl coenzyme A:cholesterol acyltransferase 1 in plasma drawn from chow fed rabbits
# Type: cell-free
# Procedure, shortened: as §3
row,Compound,inhibition
1,CCCCCCCCCCCCc1cc(C(C(=O)Nc2c(OC)cc(OC)cc2OC)c2ccccc2)on1 (configuration not stated),94%
2,CCCCCCCCCCCCc1cc(C(C(=O)Nc2c(OC)cc(OC)cc2OC)c2ccccc2)no1 (configuration not stated),92%

# Test system: Oryctolagus cuniculus
# Experiment: Percent change in lesion coverage relative to control in the thoracic aorta at dose 1 mg/Kg in rabbits
# Type: functional
# Procedure, shortened: as §1
row,Compound,Activity
1,CCCCCCCCCCCCc1cc(C(C(=O)Nc2c(OC)cc(OC)cc2OC)c2ccccc2)on1 (configuration not stated),-53%
2,CCCCCCCCCCCCc1cc(C(C(=O)Nc2c(OC)cc(OC)cc2OC)c2ccccc2)no1 (configuration not stated),-20%

# Test system: Oryctolagus cuniculus
# Experiment: Percent change in plasma triglyceride levels at dose 1 mg/Kg in rabbits
# Type: functional
# Procedure, shortened: as §1
row,Compound,DeltaTC
1,CCCCCCCCCCCCc1cc(C(C(=O)Nc2c(OC)cc(OC)cc2OC)c2ccccc2)on1 (configuration not stated),1%
2,CCCCCCCCCCCCc1cc(C(C(=O)Nc2c(OC)cc(OC)cc2OC)c2ccccc2)no1 (configuration not stated),24%

# Target: T1, Sterol O-acyltransferase 1 (Rattus norvegicus)
# Experiment: Compound at 5 mg/Kg was tested for the inhibition of rat liver microsomal Acyl coenzyme A:cholesterol acyltransferase 1 in plasma drawn from chow fed rabbits
# Type: cell-free
row,Compound,inhibition
1,CCCCCCCCCCCCc1cc(C(C(=O)Nc2c(OC)cc(OC)cc2OC)c2ccccc2)on1 (configuration not stated),46%
2,CCCCCCCCCCCCc1cc(C(C(=O)Nc2c(OC)cc(OC)cc2OC)c2ccccc2)no1 (configuration not stated),68%

# Test system: Oryctolagus cuniculus
# Experiment: Percent change in plasma total cholesterol at dose 25 mg/Kg in rabbits
# Type: functional
# Procedure, shortened: as §1
row,Compound,DeltaTC
1,CCCCCCCCCCC(C)(C)C(=O)Nc1c(OC)cc(OC)cc1OC [CL-976],-24%
2,CCCCCCCCCCCCc1cc(C(C(=O)Nc2c(OC)cc(OC)cc2OC)c2ccccc2)on1 (configuration not stated),-26%
3,CCCCCCCCCCCCc1cc(C(C(=O)Nc2c(OC)cc(OC)cc2OC)c2ccccc2)no1 (configuration not stated),-27%
